Experimental data reported in ChEMBL document CHEMBL1126279, “Antiallergic and cytoprotective activity of new N-phenylbenzamido acid derivatives” (1992).
Activity calls are given as the source filed them. The calls are words filed in the database; no cut-off is given here.

How the values were obtained:
[1] = system: Rattus norvegicus; assay: Cytoprotective activity against ethanol-induced gastric lesions in male conscious rats; type: functional; conditions: Stomach, read-out: ID50 (the source's name)
Method in brief: (§1)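 Male rats (140–160 g) were fasted 24 h with water allowed. Lesions were induced by 1.5 mL oral absolute ethanol. Drugs were given iv (5 mL/kg) as sodium salt in saline, 15 min before. Stomachs were scored blind at 1 h for necrotic lesion length categories and counts (lesion index). Each agent was given at ≥3 doses, groups of five. % effect vs control was computed, and ID50 came from log-dose regression.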

[2] = system: Rattus norvegicus; assay: Antiallergic activity against rat passive cutaneous anaphylaxis (PCA) reaction induced by 25 mg/kg of ovalbumin given iv (bolus).; type: functional; conditions: read-out: ID50 (the source's name)
[3] = system: Rattus norvegicus; assay: Cytoprotective activity against ethanol-induced gastric lesions in male conscious rats; Inactive.; type: functional, organism-based; conditions: Stomach; method in brief: as §1
[4] = organism: Rattus norvegicus; assay: Inhibition of rat passive cutaneous anaphylaxis reaction; Inactive.; type: functional, organism-based
Method in brief: (§2)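 IgE antiserum was raised in male Sprague-Dawley rats by im ovalbumin (25 mg) in Bordetella pertussis suspension, and sera were pooled 14 days later. Naive young rats received 0.05 mL antiserum intradermally at two back sites. After 24 h they were challenged iv with saline containing egg albumin plus Evans blue and killed 30 min later to measure wheal axes. Compounds were given as sodium salt in saline, im, 15 min pre-challenge, at ≥3 doses (n ≥ 15). ID50 was derived by log-dose regression with p = 0.05 fiducial limits.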

[5] = organism: Rattus norvegicus; assay: Compound was evaluated for antiallergic activity against rat passive cutaneous anaphylaxis (PCA); type: functional; conditions: read-out: ID50 (the source's name); method in brief: as §2
[6] = system: Rattus norvegicus; assay: Compound was evaluated for cytoprotective activity against glucose-induced gastric lesions in male conscious rats; type: functional; conditions: Stomach, read-out: ID50 (the source's name)
Method in brief: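 Male rats (180–200 g) were fasted 24 h, then fed solely an aqueous glucose liquid meal. Drugs were given sc twice daily for 9 days. Lesions were scored by number of necrotic lesions and extent of impaired rumen area, and % effect vs control was calculated. Agents were given at four dose levels in groups of five in duplicate, or in duplicate at 100 mg/kg.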

[7] = system: Rattus norvegicus; assay: Antiallergic activity against rat passive cutaneous anaphylaxis (PCA) reaction induced by 25 mg/kg of ovalbumin given iv(bolus); type: functional; conditions: read-out: ID50 (the source's name)
[8] = system: Rattus norvegicus; assay: Compound was evaluated for cytoprotective activity against sodium chloride-induced gastric lesions in male conscious rats; type: functional; conditions: Stomach, read-out: ID50 (the source's name)
Method in brief: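 Male rats (140–160 g) were fasted 24 h. Lesions were induced by oral 1.5 mL/animal 25% (w/v) NaCl. Drugs were given iv (5 mL/kg) 15 min before. Stomachs were scored blind at 1 h by lesion index, and % effect vs control was calculated. Some agents were given at five dose levels in groups of five; others in duplicate at 30 and 100 mg/kg. ID50 came from log-dose regression.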

[9] = system: Rattus norvegicus; assay: Compound was evaluated for cytoprotective activity against acetic acid-induced gastric lesions in male conscious rats; type: functional; conditions: Stomach, read-out: ID50 (the source's name)
Method in brief: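 Under ether anesthesia, 50 µL of 30% acetic acid was injected into the gastric submucosa of fasted male rats (140–160 g). Drugs were given im at −0.5, 4 and 21 h. […] Agents were given at five dose levels in groups of five, or in duplicate at 100 mg/kg.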

SMILES	ED50 [1] [mg/kg]	ED50 [2] [mg/kg]	ID50 [3]	ID50 [4]	other results
O=C(Nc1ccccc1)c1cccc(-c2nn[nH]n2)c1	38.1	4.5	–	–	–
O=C(O)c1ccc(NC(=O)c2ccc([N+](=O)[O-])cc2)cc1	–	–	inactive	inactive	–
N#Cc1ccc(C(=O)Nc2ccc(C(=O)O)cc2)cc1	–	–	inactive	inactive	–
Cc1ccc(C(=O)Nc2cc(C(=O)O)cc(C(=O)O)c2)cc1	–	–	inactive	inactive	–
N#Cc1ccc(C(=O)Nc2cc(C(=O)O)ccc2C(=O)O)cc1	26.8	1.5	–	–	–
O=C(Nc1cccc(-c2nn[nH]n2)c1)c1cccc(-c2nn[nH]n2)c1	15.8	1.6	–	–	–
CCCCc1ccc(C(=O)Nc2cc(C(=O)O)cc(C(=O)O)c2)cc1	91.9	12.3	–	–	–
N#Cc1ccc(C(=O)Nc2ccc(C(=O)O)cc2C(=O)O)cc1	66.3	19.5	–	–	–
CN(C(=O)c1ccc(-c2nn[nH]n2)cc1)c1ccc(-c2nn[nH]n2)cc1	60	3.8	–	–	–
O=C(O)c1cc(NC(=O)c2cccc(Cl)c2)cc(C(=O)O)c1	–	–	inactive	inactive	–
NC(=O)c1ccc(NC(=O)c2ccc(-c3nn[nH]n3)cc2)cc1	33	2	–	–	–
N#Cc1ccc(NC(=O)c2ccc(C(=O)O)cc2)cc1	–	–	inactive	inactive	–
CCCc1c2oc(C(=O)O)cc(=O)c2cc2c(=O)cc(C(=O)O)n(CC)c12 [NEDOCROMIL]	–	1.3	inactive	–	–
O=C(Nc1ccccc1)c1ccc(-c2nn[nH]n2)cc1	40	8.4	–	–	–
O=C(O)c1ccc(NC(=O)c2ccc(-c3nn[nH]n3)cc2)cc1	3.5	2.3	–	–	–
COc1ccc(/C=C/C(=O)Nc2ccccc2C(=O)O)cc1OC [TRANILAST]	–	3.6	inactive	–	–
O=C(Nc1ccccc1-c1nn[nH]n1)c1ccc(-c2nn[nH]n2)cc1	6.1	1.5	–	–	–
N#Cc1ccc(C(=O)Nc2cccc(C(=O)O)c2C(=O)O)cc1	135	15.8	–	–	–
CCCc1ccc(C(=O)Nc2cc(C(=O)O)cc(C(=O)O)c2)cc1	94.2	–	–	–	ED50 [5]: 6.7 mg/kg
N#Cc1ccc(C(=O)Nc2cc(C(N)=O)cc(C(=O)O)c2)cc1	87.2	5.7	–	–	–
O=C(O)c1ccc(NC(=O)c2ccc(C(=O)O)cc2)cc1	54.3	25.4	–	–	–
CCCOc1ccc(C(=O)Nc2cc(C(=O)O)cc(C(=O)O)c2)cc1	78	–	–	inactive	–
O=C(Nc1ccc(-c2nnn[nH]2)cc1)c1ccc(-c2nnn[nH]2)cc1 [ANDOLAST]	2.5	–	–	–	ED50 [6]: 23.9 mg/kg; ED50 [7]: 0.09 mg/kg; ED50 [8]: 18.2 mg/kg; ED50 [9]: 9.4 mg/kg
O=C(Nc1ccc(-c2nn[nH]n2)cc1)c1cccc(-c2nn[nH]n2)c1	0.6	0.05	–	–	–
O=C(O)c1ccc(C(=O)O)c(NC(=O)c2ccc(-c3nn[nH]n3)cc2)c1	31.1	1.2	–	–	–
O=C(O)c1cc(NC(=O)c2ccc(O)c(O)c2)cc(C(=O)O)c1	–	–	inactive	inactive	–

SMILES	ED50 [1] [mg/kg]	ED50 [2] [mg/kg]	ID50 [3]	ID50 [4]	other results
O=C(O)c1cc(NC(=O)c2ccc(Cl)cc2)cc(C(=O)O)c1	97.3	–	–	inactive	–
N#Cc1ccc(NC(=O)c2ccc(-c3nn[nH]n3)cc2)cc1	19.7	1.2	–	–	–
O=C([O-])c1cc(=O)c2c(OCC(O)COc3cccc4oc(C(=O)[O-])cc(=O)c34)cccc2o1.[Na+].[Na+] [CROMOLYN SODIUM]	50.8	1.5	–	–	–
N#Cc1ccc(C(=O)Nc2cccc(C(=O)O)c2)cc1	–	–	inactive	inactive	–
O=C(Nc1ccc(C(=O)O)c(C(=O)O)c1)c1ccc([N+](=O)[O-])cc1	–	13.2	inactive	–	–
O=C(O)c1cc(NC(=O)c2ccc(-c3nn[nH]n3)cc2)cc(C(=O)O)c1	8.2	1.2	–	–	–
O=C(O)c1cc(NC(=O)c2ccc([N+](=O)[O-])cc2)cc(C(=O)O)c1	61.1	9.8	–	–	–
COc1ccc(C(=O)Nc2cc(C(=O)O)cc(C(=O)O)c2)cc1OC	116	–	–	inactive	–
COc1cc(C(=O)Nc2cc(C(=O)O)cc(C(=O)O)c2)cc(OC)c1OC	–	–	inactive	inactive	–
N#Cc1ccc(C(=O)Nc2ccc(C(=O)O)c(C(=O)O)c2)cc1	–	10.1	inactive	–	–
COc1ccc(C(=O)Nc2cc(C(=O)O)cc(C(=O)O)c2)cc1	–	–	inactive	inactive	–
O=C(Nc1ccccc1-c1nn[nH]n1)c1cccc(-c2nn[nH]n2)c1	9.7	–	–	–	ED50 [7]: 1.4 mg/kg
COc1cc(OC)cc(C(=O)Nc2cc(C(=O)O)cc(C(=O)O)c2)c1	108	–	–	inactive	–
O=C(O)c1cc(NC(=O)c2ccc(O)cc2)cc(C(=O)O)c1	–	–	inactive	inactive	–
N#Cc1ccc(C(=O)Nc2cc(C(=O)O)cc(C(=O)O)c2)cc1	32.1	1.7	–	–	–
O=C(O)c1cc(NC(=O)c2cc(O)cc(O)c2)cc(C(=O)O)c1	90.2	–	–	inactive	–
O=C(Nc1cccc(-c2nn[nH]n2)c1)c1ccc(-c2nn[nH]n2)cc1	1.1	0.03	–	–	–
O=C(O)c1cc(NC(=O)c2ccc(Cl)cc2Cl)cc(C(=O)O)c1	103	–	–	inactive	–
N#Cc1cccc(C(=O)Nc2cc(C(=O)O)cc(C(=O)O)c2)c1	140	5	–	–	–
N#Cc1ccc(C(=O)Nc2cc(CO)cc(C(=O)O)c2)cc1	–	–	inactive	inactive	–
O=C(O)c1cc(NC(=O)c2ccccc2)cc(C(=O)O)c1	–	–	inactive	inactive	–
O=C(O)c1ccc(C(=O)Nc2cc(C(=O)O)cc(C(=O)O)c2)cc1	32.2	2.1	–	–	–
N#Cc1ccc(C(=O)Nc2cccc(-c3nn[nH]n3)c2)cc1	21.4	–	–	inactive	–
N#Cc1ccc(C(=O)Nc2ccc(-c3nn[nH]n3)cc2)cc1	54.4	2.4	–	–	–
O=C(O)c1cc(NC(=O)c2ccc(C(F)(F)F)cc2)cc(C(=O)O)c1	–	–	inactive	inactive	–
